Here are results for five compounds from paper PMC3065020 (Journal of nuclear medicine : official publication, Society …, 2009).

By Ki is commonly meant a dissociation constant, usually derived from enzyme kinetics or from competition with a known ligand.

Data set [1] addresses T1, Aβ aggregates in postmortem AD brain homogenates (Homo sapiens, UniProt P05067). As to the kind of experiment: Competitive binding assay against ^18F-AV-45 in postmortem AD brain homogenates. The settings on record: read-out: Inhibition constant (Ki) against binding of ^18F-AV-45 to Aβ aggregates, radioligand ^18F-AV-45, 2 h at 37°C.
Data set [2] is described as follows: In vivo metabolism in mice. The procedure, abridged: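 Healthy mice received 370–555 MBq (10–15 mCi) of radiotracer by tail vein and were killed at 2, 10, 30 or 60 min. Plasma was separated by centrifugation (3,000 rpm, 2 min) and mixed with an equal volume of acetonitrile. After spinning at 5,000 rpm for 5 min, the supernatant was run on C18 HPLC (0.1% TFA water/acetonitrile gradient, 1 mL/min) with radioactivity detection. Metabolites were identified by LC/MS.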

A short description of a further data set: In vivo biodistribution. The arrangement: species or system mouse. The settings on record: for Brain uptake at 2 min after injection / Brain uptake at 60 min after injection: intravenous tracer dose of the metabolite; for Brain concentration at 2 min / Brain concentration at 60 min: intravenous. The procedure, abridged: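 CD-1 mice (20–26 g, male and female) received 370 kBq (10 µCi) of radiotracer in 10% ethanol/90% saline with 0.5% ascorbic acid by tail vein. Mice were killed by cardiac puncture under isoflurane at 2, 60, 120 and 180 min, with 3 animals per time point. Organs were weighed and γ-counted, and percentage dose was calculated against diluted aliquots of the injectate. Separately prepared labelled metabolites were also tested in healthy mice.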

For data set [3], the target named is T1, Aβ aggregates in postmortem AD brain homogenates. As to the kind of experiment: Saturation binding of ^18F-AV-45 in postmortem AD brain homogenates. The procedure, abridged:
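Gray matter from frozen AD brains was homogenized in PBS, diluted to 50–100 mg/mL and stored at −80°C. Saturation binding was run on 4 different AD brain homogenates. Binding was analysed by Scatchard plot with nonlinear regression, and Bmax was expressed as fmol/mg protein.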

Data set [4] addresses Aβ plaques in AD brain sections (Homo sapiens, UniProt P05067). As to the kind of experiment: In vitro autoradiography of postmortem human brain sections. In kind it is binding. The following applies: tracer 0.3 nM, 1 h. The procedure, abridged:
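Frozen brains from AD and control subjects were cut into 20-µm sections. Sections were incubated for 1 h with 0.3 nM radiotracer in 40% ethanol. They were then washed twice for 2 min in saturated Li2CO3 in 40% ethanol, once for 2 min in 40% ethanol, and rinsed in water for 30 s. Dried sections were exposed to film for 12–18 h, and the images were digitized.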

The target of data set [5] is T1, Aβ aggregates in postmortem AD brain homogenates. In kind it is binding.
The nature of data set [6]: Small-animal PET of monkey brain. Format: in vivo, rhesus monkey. The procedure, abridged:
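A young adult female rhesus monkey (6.65 kg) was intubated and kept under isoflurane, with a hindlimb venous catheter. After a transmission scan, it received 173.9 MBq (4.7 mCi; 71,262 MBq/mmol) of radiotracer in 3 mL of 95% saline/5% ethanol as a 1-min bolus. Emission data were collected for 90 min, corrected for attenuation and scatter, and reconstructed by 3D MAP. Manual volumetric ROIs (striatum, thalamus, cortex, white matter), drawn on the summed 60–90-min image, gave time–activity curves.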

T1 sequence (P05067 672-713 limits assumed): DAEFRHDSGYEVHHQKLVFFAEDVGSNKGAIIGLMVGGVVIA
Aβ plaques in AD brain sections, sequence (P05067 672-713 limits assumed): as above

`CC(=O)N(C)c1ccc(/C=C/c2ccc(OCCOCCOCCF)nc2)cc1` [^18F-AV-267]: in data set [1], the Ki came out at 398 ± 45 nM.

With `Nc1ccc(C=Cc2ccc(OCCOCCOCCF)nc2)cc1` [^18F-AV-160], the “Metabolite share in plasma” value in data set [2] (mouse plasma, 30 min after intravenous injection of ^18F-AV-45) was “about 48%”. Besides, in “In vivo biodistribution” (healthy mice), the “Brain uptake at 2 min after injection” value was 4.5 %ID/g and the “Brain uptake at 60 min after injection” value is reported as 1.8 %ID/g.

Consider `CC(=O)N(C)c1ccc(/C=C/c2ccc(OCCOCCOCC[18F])nc2)cc1` [^18F-AV-267], for which, in the data set “In vivo biodistribution” (healthy mice), the “Brain uptake at 2 min after injection” value worked out at 3.3 %ID/g and the “Brain uptake at 60 min after injection” value is on record as 1.8 %ID/g.

Turning to `CNc1ccc(/C=C/c2ccc(OCCOCCOCC[18F])nc2)cc1` [^18F-AV-45, (E)-4-(2-(6-(2-(2-(2-^18F-fluoroethoxy)ethoxy)ethoxy)pyridin-3-yl)vinyl)-N-methyl benzenamine], the “Bmax (saturation binding), average” value in data set [3] (average of 4 different AD brain homogenates) is 8,811 ± 1,643 fmol/mg protein. In addition, the “Bmax (saturation binding), representative example” value in data set [3] (representative AD brain homogenate, Figure 2) is recorded as 7,215 fmol/mg of protein. For the same compound, the “Labeling of AD brain sections containing Aβ plaques (autoradiogram)” value in data set [4] (AD brain sections) is “highly dense labeling”. Besides, the “Labeling of brain sections of control subjects (autoradiogram)” value in data set [4] (control subject brain sections) is recorded as “no specific labeling”. The same compound gave a Koff in data set [5] (dissociation from Aβ aggregates, AD brain homogenates) of 0.045 ± 0.006 min⁻¹. For the same compound, in data set [2] (intravenous, estimated), the “Biologic T1/2 in mouse plasma” value was “less than 30 min”. In addition, the “Parent remaining in plasma” value in data set [2] (mouse plasma, 30 min after intravenous injection) worked out at 30%. Moreover, the “Specific binding or retention in healthy monkey brain” value in data set [6] (healthy rhesus monkey, no Aβ plaques) is “did not display any specific binding or prolonged retention in the brain”. For the same compound, the “Time of peak activity in cortex” value in data set [6] (rhesus monkey, intravenous 173.9 MBq) was found to be 7 min. Also, the “Injected dose localized in the brain at the peak” value in data set [6] (rhesus monkey, intravenous 173.9 MBq, estimated) is “about 4.4 % of the injected dose”. Moreover, the “Brain concentration at 2 min” value is listed as 6.23 %ID/g in “In vivo biodistribution” (female healthy mice, 2 min after administration (peak)) and 7.33 %ID/g in “In vivo biodistribution” (male healthy mice, 2 min after administration). For the same compound, the “Brain concentration at 60 min” value in “In vivo biodistribution” (female healthy mice) is listed as 1.84 %ID/g; in the data set “In vivo biodistribution” (male healthy mice), 1.88 %ID/g. Further, the “Initial brain uptake of parent relative to either of its metabolites” value in “In vivo biodistribution” (healthy mice, initial uptake) is recorded as 1.5 fold.

Regarding `CNc1ccc(/C=C/c2ccc(OCCOCCOCCF)nc2)cc1` [^18F-AV-45, (E)-4-(2-(6-(2-(2-(2-^18F-fluoroethoxy)ethoxy)ethoxy)pyridin-3-yl)vinyl)-N-methyl benzenamine], in data set [5] (read-out: Kd = Koff/Kon, derived from kinetic measurement), the Kd was 1.31 nM.
